Common to all, as to assay type: functional
Test [1] has as its system Rattus norvegicus. Nature of the test: Percent change in volume of foot edema of test compound to that of positive control was determined at a dose of 31.6 mg/kg in rat; -78/-78.
Test [2] deals with Rattus norvegicus. The experiment in a line: Percent change in volume of foot edema of test compound to that of positive control was determined at a dose of 3.16 mg/kg in rat; -13/-68.
The subject of test [3] is Rattus norvegicus. Nature of the test: Percent change in volume of foot edema of test compound to that of positive control was determined at a dose of 10 mg/kg in rat; -48/-68.
The species entered for test [4] is Cavia porcellus. The experiment in a line: Dose that protects 50% of guinea pig from collapse was determined in guinea pig anaphylaxis assay. The following applies: read-out: PD50. In outline: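 Guinea pigs dosed by gavage (10 mL/kg) with compound in 0.5% Tween 80/water; reference theophylline 100 mg/kg po. At 1–24 h, exposed in chamber to aerosolized 1% (w/v) egg albumin at 10 L air/min for up to 5 min; protected if no collapse within 5 min. PD50 by Litchfield and Wilcoxon.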

Test [5] relates to Rattus norvegicus. Nature of the test: Percent change in volume of foot edema of test compound to that of positive control was determined at a dose of 31.6 mg/kg in rat; -59/-83.
Test [6] has as its system Rattus norvegicus. Nature of the test: Percent change in volume of foot edema of test compound to that of positive control was determined at a dose of 10 mg/kg in rat; -2/-65.
For test [7], the system named is Rattus norvegicus. The experiment in a line: Percent change in volume of foot edema of test compound to that of positive control was determined at a dose of 10 mg/kg in rat; +22/-73.
The subject of test [8] is Rattus norvegicus. Nature of the test: Percent change in volume of foot edema of test compound to that of positive control was determined at a dose of 31.6 mg/kg in rat; -85/-78.

As to `Cl.Cl.OC(CCN1CCN(c2ccccn2)CC1)COc1ccc(Cl)cc1` (stereo not drawn), the PFA in test [1] is reported as -78; in test [2], -13; in test [3] it was -48. Besides, the ED50 in test [4] came out at 10.2 mg/kg.
For the molecule `OC(CCN1CCN(c2ccc(Br)cc2)CC1)COc1ccccc1` (stereo not drawn), the PFA in test [5] is -59; in test [6], -2.
With `OC(CCN1CCN(c2cccc(Cl)c2)CC1)COc1ccccc1` (stereo not drawn), the PFA is listed as 22 in test [7] and -85 in test [8].
